≈ marks a conversion by molar mass, not a printed value. Calls of active or inactive are those of the source. The calls are words filed in the database; no cut-off is given here.
Assays:
[1] = tested on: Ribosomal RNA A-site; experiment: Binding affinity to rRNA-A site in human MDA-MB-231 cells assessed as inhibition of protein translation; type: cell-based
[2] = tested on: Staphylococcus aureus; experiment: Antibacterial activity against NEO-sensitive Staphylococcus aureus 25923 after 15 to 20 hrs by CLSI protocol based microdilution assay; type: functional
Outline: (§1)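 CLSI broth microdilution on exponential-phase bacteria at ~3×10^5 cells/mL in cation-adjusted Mueller-Hinton broth. Serial 2-fold dilutions gave final concentrations of 50 to 0.78 μM; compound stocks were 10× in 10% DMSO. Incubated at 37 °C for 15-20 h, growth read at A595. Percent inhibition averaged over triplicates; MIC in μM.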

[3] = tested on: Ribosomal RNA A-site; experiment: Displacement of F-NEO from Escherichia coli rRNA-A site after 10 to 20 mins by fluorescence assay; type: nucleic-acid assay
Outline: (§2)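 A 100 nM F-NEO:A-site RNA complex in 10 mM HEPES, 50 mM NaCl, 0.04 mM EDTA, pH 7.0 was titrated with 2-fold dilutions of ligand from 20 to 0.009 μM, or from 60 or 40 μM for weaker ligands. Incubated 10-20 min at room temperature, fluorescence read at ex 485/em 525 nm. IC50 from dose-response curve fit.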

[4] = molecular target: Ribosomal RNA A-site; experiment: Displacement of F-NEO from human cytosolic rRNA-A site after 10 to 20 mins by fluorescence assay; type: nucleic-acid assay; outline: as §2
[5] = tested on: Staphylococcus aureus; experiment: Antibacterial activity against NEO-sensitive Staphylococcus aureus harboring NorA mutant after 15 to 20 hrs by CLSI protocol based microdilution assay; type: functional; outline: as §1
[6] = tested on: Staphylococcus epidermidis; experiment: Antibacterial activity against NEO-sensitive Staphylococcus epidermidis 12384 after 15 to 20 hrs by CLSI protocol based microdilution assay; type: functional; outline: as §1
[7] = tested on: Staphylococcus aureus; experiment: Antibacterial activity against methicillin-resistant Staphylococcus aureus 33591 after 15 to 20 hrs by CLSI protocol based microdilution assay; type: functional; outline: as §1
[8] = tested on: Staphylococcus aureus; experiment: Antibacterial activity against methicillin-resistant Staphylococcus aureus A960649 after 15 to 20 hrs by CLSI protocol based microdilution assay; type: functional; outline: as §1
[9] = tested on: Staphylococcus aureus; experiment: Antibacterial activity against methicillin-resistant Staphylococcus aureus SU-5 after 15 to 20 hrs by CLSI protocol based microdilution assay; type: functional; outline: as §1
[10] = tested on: Staphylococcus aureus; experiment: Antibacterial activity against methicillin-resistant Staphylococcus aureus M0602 after 15 to 20 hrs by CLSI protocol based microdilution assay; type: functional; outline: as §1
[11] = tested on: Streptococcus pyogenes; experiment: Antibacterial activity against NEO-resistant Streptococcus pyogenes C203 after 15 to 20 hrs by CLSI protocol based microdilution assay; type: functional; outline: as §1
[12] = tested on: Bacillus anthracis; experiment: Antibacterial activity against NEO-sensitive Bacillus anthracis BA852 after 15 to 20 hrs by CLSI protocol based microdilution assay; type: functional; outline: as §1
[13] = tested on: Mycolicibacterium smegmatis; experiment: Antibacterial activity against NEO-sensitive Mycobacterium smegmatis after 15 to 20 hrs by CLSI protocol based microdilution assay; type: functional; outline: as §1
[14] = tested on: Escherichia coli; experiment: Antibacterial activity against NEO-sensitive Escherichia coli ATCC 25922 after 15 to 20 hrs by CLSI protocol based microdilution assay; type: functional; outline: as §1
[15] = tested on: Escherichia coli; experiment: Antibacterial activity against NEO-sensitive Escherichia coli harboring TolC mutant after 15 to 20 hrs by CLSI protocol based microdilution assay; type: functional; outline: as §1
[16] = tested on: Escherichia coli; experiment: Antibacterial activity against multidrug-resistant Escherichia coli H4H after 15 to 20 hrs by CLSI protocol based microdilution assay; type: functional; outline: as §1
[17] = tested on: Staphylococcus aureus; experiment: Antibacterial activity against NEO-sensitive Staphylococcus aureus C2 after 15 to 20 hrs by CLSI protocol based microdilution assay; type: functional
Outline: (§3)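 CLSI broth microdilution MIC in triplicate on exponential-phase cells, ~3×10^5 cells per mL in cation-adjusted Mueller-Hinton broth. Compound was added from 10× stocks in 10% DMSO as serial 2-fold dilutions, final 50 to 0.78 μM. Plates were incubated at 37 °C, humidified, 15-20 h. Growth was read as absorbance at 595 nm, and percent inhibition was averaged over triplicates.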

[18] = tested on: Staphylococcus aureus; experiment: Antibacterial activity against NEO-sensitive Staphylococcus aureus C1 after 15 to 20 hrs by CLSI protocol based microdilution assay; type: functional; outline: as §3
[19] = tested on: Staphylococcus aureus; experiment: Antibacterial activity against NEO-sensitive Staphylococcus aureus NRS77 after 15 to 20 hrs by CLSI protocol based microdilution assay; type: functional; outline: as §3
[20] = tested on: Staphylococcus aureus; experiment: Antibacterial activity against NEO-sensitive Staphylococcus aureus 6538 after 15 to 20 hrs by CLSI protocol based microdilution assay; type: functional; outline: as §3
[21] = Toxicity in Caenorhabditis elegans infected with methicillin-resistant Staphylococcus aureus assessed as effect on nematode larvae viability by measuring decrease in formazan production at 6.25 to 50 uM after 24 hrs by MTT assay relative to control
[22] = Toxicity in Caenorhabditis elegans infected with methicillin-resistant Staphylococcus aureus assessed as effect on nematode larvae viability by measuring decrease in formazan production at 3.13 to 1.56 uM after 24 hrs by MTT assay

CC/C(=C(\c1ccccc1)c1ccc(OCCN(C)C)cc1)c1ccccc1 [TAMOXIFEN]
IC50 [1]: 18100 nM

NC[C@@H]1O[C@H](O[C@H]2[C@@H](O)[C@H](O[C@@H]3[C@@H](O)[C@H](N)C[C@H](N)[C@H]3O[C@H]3O[C@H](CN)[C@@H](O)[C@H](O)[C@H]3N)O[C@@H]2CO)[C@H](N)[C@@H](O)[C@@H]1O [FRAMYCETIN]
MIC [2]: 1.56 µM (≈ 0.959 µg/mL) | IC50 [3]: 87 nM | IC50 [4]: 76 nM | MIC [5]: 1.56 µM (≈ 0.959 µg/mL) | MIC [6]: 1.56 µM (≈ 0.959 µg/mL) | MIC [7]: 400 µM (≈ 246 µg/mL) | MIC [8]: 100 µM (≈ 61.5 µg/mL) | MIC [9]: 200 to 400 µM (≈ 123 to 246 µg/mL) | MIC [10]: > 400 µM | MIC [11]: inactive | MIC [12]: 1.56 µM (≈ 0.959 µg/mL) | MIC [13]: 0.78 µM (≈ 0.479 µg/mL) | MIC [14]: 3.13 µM (≈ 1.92 µg/mL) | MIC [15]: 1.56 µM (≈ 0.959 µg/mL) | MIC [16]: 400 µM (≈ 246 µg/mL) | MIC [17]: 6.3 µM (≈ 3.87 µg/mL) | MIC [18]: 3.2 µM (≈ 1.97 µg/mL) | MIC [19]: 1.6 µM (≈ 0.983 µg/mL) | MIC [20]: 3.2 µM (≈ 1.97 µg/mL) | IC50 [1]: 139 nM | Activity [21]: 50 to 75% | Activity [22]: Non-Toxic

Source: ChEMBL document CHEMBL4330087, “Synthesis, antimicrobial activity, attenuation of aminoglycoside resistance in MRSA, and ribosomal A-site binding of pyrene-neomycin conjugates” (Eur J Med Chem, 2019)
